In the library only some 4.1% were active in any assay of this set; here they are far more common.
hERG rescue: hERG (human) protection from proarrhythmic block; Q12809; CHO-hERG, FluxOR thallium flux, dofetilide IC70 present; activation (rescue from dofetilide block), less the hit threshold, % at 10 µM; 310,000 tested, 0.51% active; AID 1511;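 active = activation above the mean of controls blocked by dofetilide plus 5 SD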;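 note: thallium influx through hERG after potassium depolarization seen as dye fluorescence rise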
KCNK3 block: human KCNK3 channel inhibition, primary screen. O14649. CHO-KCNK3 thallium flux, FluxOR fluorescence; stronger effect = lower value. B-score at 10 µM. 340,000 tested, 0.84% active;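 active = B-score under library mean minus 4 SD, starting fluorescence ratio at most library mean plus 5 SD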;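 note: more negative B-score means stronger inhibition of thallium flux through KCNK3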
KCNK9 inh: human KCNK9 channel inhibition; Q9NPC2; HEK293 KCNK9, FluxOR thallium flux fluorescence; stronger effect = lower value; B-score at 10 µM; 310,000 tested, 1.2% active; AID 488922;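 active = ratio B-score over 3 SD below the library mean, with starting fluorescence within 5 SD of its mean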;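 note: negative B-score means less thallium flux so channel inhibition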
KCNQ1 block: blocks the human KCNQ1 potassium channel; P51787; CHO-K1 KCNQ1, FluxOR thallium flux fluorescence; stronger effect = higher value; B-score at 10 µM; 310,000 tested, 1.3% active;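 active = compounds whose thallium flux B-score, printed positive for inhibition, exceeds three library SD while starting fluorescence stays within three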;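 note: channel opened by potassium depolarization with thallium stimulus after 20 min compound exposure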
KCC2 mod: KCC2 (human) Cl- transport modulation | 190,000 tested, 2.2% active | B-score of Tl+ flux slope (higher = more flux/activation; lower = inhibition) at 10 µM | KCC2 cells, thallium flux FluoZin-2 fluorescence;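 active = thallium flux slope and its plate-corrected score both differing from the plate sample mean at a set confidence after two filtering rounds, in either direction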;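 note: slope of fluorescence scaled to starting intensity during 10 to 20 s after thallium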
KCNQ1 act: human KCNQ1 channel potentiation or activation; P51787; CHO-K1 KCNQ1, thallium flux FluxOR fluorescence; stronger effect = higher value; B-score at 10 µM; 310,000 tested, 0.35% active;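 active = fluorescence ratio B-score, a plate-corrected score, at least three library SD, with initial intensity B-score within 5 SD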
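System: CHO-K1 cells stably expressing KCNQ1 / Medium: assay buffer for compound exposure, DMSO matched across wells / Reagent: thallium- and potassium-containing depolarizing buffer / Compound: one concentration, matched DMSO / Incubation: 20 min compound pretreatment at room temperature / Measured by: kinetic FluxOR fluorescence, 10 s baseline plus 110 s post-stimulus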
The depositor's hits bear a star; i = inactive; · = no result given.

SMILES | hERG rescue | KCNK3 block | KCNK9 inh | KCNQ1 block | KCC2 mod | KCNQ1 act
Cc1ccc(S(=O)(=O)N2CCN(C(=O)c3ccc(Br)o3)CC2)c(C)c1 | -12 | i | i | i | · | 11*
CCOC(=O)C1=C(CSc2nc3c(cc2C#N)CCC3)OC(N)=C(C#N)C1c1ccccc1 (centres undefined) | -9 | i | -6.7* | i | -1.2 | i
O=S(=O)(Nc1ccc(Cl)cc1)c1ccc(N2CCOCC2)c(NC(=S)NCCN2CCOCC2)c1 | -15 | i | i | i | 1.1 | i
CN(Cc1ccccc1)C(=O)C1CCCN1S(=O)(=O)c1ccc2c(c1)n(C)c(=O)c(=O)n2C (centres undefined) | -2 | i | i | i | 0.98 | i
COc1ccccc1OCCNC(=O)CCNS(=O)(=O)c1ccc(C)cc1 | · | i | · | · | · | ·
Oc1c(Cl)cc(Cl)cc1/C=N/c1nccs1 | -6 | i | i | i | 0.12 | 9*
COc1cc(C(=O)NCC(c2ccc(F)cc2)N2CCOCC2)ccc1OCc1ccccc1Cl (centres undefined) | -14 | i | i | 10* | · | i
CCCCNC(=O)Cn1cnc2c(cnn2-c2ccc(C)cc2)c1=O | -7 | i | i | i | · | i
Cc1[nH]c2ccccc2c1SCc1n[nH]c(=S)n1C | -5 | i | i | i | -0.87 | i
COc1cc(NC(=O)COc2cc(O)c3c(c2)OC(C)(C)CC3=O)cc(OC)c1 | -5 | i | i | i | · | i
O=C(CCC(=O)Nc1ccc(Cl)cc1)N/N=C/c1ccc2c(c1)OCO2 | -5 | i | i | 6* | · | i
COC(=O)c1ccc(NN=Nc2ccc(C)cc2)cc1 | 5.1* | i | i | i | -1.5 | i
CCOc1ccc(N2Nc3n[nH]c(N)c3N2)cc1 | 37* | i | i | i | -0.46 | i
CCCN(CCC)CCNC(=O)c1cc2c(-c3ccccc3F)nn(C)c2s1 | -4 | i | i | i | · | i
CC(=O)N(\C=C/C=C/C=C1\Sc2ccccc2C1=O)c1ccccc1 | -13 | i | i | 7* | -0.56 | i
CCN1CCCC(OC(=O)c2cc(-c3ccccc3Cl)nc3ccccc23)C1 (centres undefined) | -11 | i | -6.7* | i | -1.1 | i
N#C/C(=C/c1ccc(N2CCOCC2)o1)C(=O)NC1CCCCC1 | -24 | i | i | 7* | i | i
C=CCC1(O)C(=O)N2C(=C1C(=O)OCC)c1ccc3ccccc3c1CC2(C)C (centres undefined) | -17 | i | i | i | -0.052 | i
O=S(=O)(Nc1nc2ccccc2nc1Cl)c1ccc(Br)cc1 | -10 | i | i | 9* | -0.84 | i
Nn1c(SCC(=O)Nc2ccccc2)nnc1C1CCCCC1 | -7 | i | i | i | · | i
Cc1cccc(C(=O)OCC(=O)N2CCC(c3ccccc3)=N2)c1O | -10 | i | i | i | · | i
Cc1cccc(NC(=O)CCc2c(C)nc3ncnn3c2C)n1 | 6.4* | i | i | i | -0.34 | i
Cc1cn[nH]c1 | · | i | · | · | · | ·
Nc1ccc2nc3c(=O)n(CCc4ccccc4)c(=O)[nH]c3nc2c1 | -26 | i | i | 8* | i | i
C/C(CCc1oc2c(Br)cc(Br)cc2c1-c1ccc(C)o1)=N\O | -11 | i | i | i | 1.1 | 15*
SMILES | hERG rescue | KCNK3 block | KCNK9 inh | KCNQ1 block | KCC2 mod | KCNQ1 act
O=C(NCC1(N2CCCCC2)CCCCC1)C1CC(=O)N(c2ccc3c(c2)OCCO3)C1 (centres undefined) | -12 | i | i | i | 0.029 | i
NC1=NC[C@@H](Cc2ccc(O)cc2)N1CCc1cccc(F)c1 | -10 | i | i | i | 0.77 | i
O=C(NC(=S)NC1CCCCCC1)c1cncc(Br)c1 | -1 | i | i | i | 48* | i
N#C/C(=C\c1ccc(N2CCOCC2)o1)C(=O)Nc1ccc(O)cc1 | -25 | i | i | 7* | i | i
Nn1c(Cc2ccccc2F)nnc1SCCOc1ccc(Cl)cc1 | -2 | i | i | i | -2.1 | i
O=C(/C=C/c1ccc(Br)o1)NCc1ccccc1 | -6 | i | -6.8* | i | 0.038 | i
O=C(Nc1nc2ccccc2s1)c1cccc(S(=O)(=O)N2CCc3ccccc32)c1 | -24 | i | i | i | -0.98 | i

From PubChem BioAssay
